Measurements: ChEMBL document CHEMBL4842372, “Discovery of ARD-2585 as an Exceptionally Potent and Orally Active PROTAC Degrader of Androgen Receptor for the Treatment of Advanced Prostate Cancer” (J Med Chem, 2021)

How the values were obtained:
VCaP = assay: Antitumor activity against human VCaP cells xenografted in CB17:SCID mouse assessed as tumor growth inhibition at 10 mg/kg, po treated for 37 days relative to control; format: functional; details: 888 h, time 37 day, read-out: TGI
[1] = Drug distribution in liver of CB17:SCID mouse xenografted with human VCaP cells at 20 mg/kg, po measured at 1 hrs by LCMS analysis; format: ADME, organism-based; details: read-out: Drug uptake
How it was run: (§1)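 Tumor-bearing male CB17 SCID mice (VCaP xenografts) given one 20 mg/kg oral dose in 100% PEG200, three mice per time point; plasma, tumor, liver, kidney, prostate and heart taken at 1, 6 and 24 h; tissues homogenised in water/acetonitrile, protein precipitated with cold acetonitrile, drug quantified by LC–MS/MS; ratios are tissue over plasma level.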

[2] = Drug distribution in prostate gland of CB17:SCID mouse xenografted with human VCaP cells at 20 mg/kg, po measured at 6 hrs by LCMS analysis; format: ADME, organism-based; details: read-out: Drug uptake; how it was run: as §1
[3] = Drug distribution in CB17:SCID mouse xenografted with human VCaP cells assessed as prostate gland to plasma ratio at 20 mg/kg, po measured at 24 hrs by LCMS analysis; format: ADME, organism-based; how it was run: as §1
[4] = Drug distribution in kidney of CB17:SCID mouse xenografted with human VCaP cells at 20 mg/kg, po measured at 24 hrs by LCMS analysis; format: ADME, organism-based; details: read-out: Drug uptake; how it was run: as §1
[5] = molecular target: Protein cereblon/Androgen receptor (Homo sapiens, UniProt P10275+Q96SW2, T878A); details: lncap
[6] = Drug distribution in CB17:SCID mouse xenografted with human VCaP cells assessed as kidney to plasma ratio at 20 mg/kg, po measured at 24 hrs by LCMS analysis; format: ADME, organism-based; how it was run: as §1
[7] = molecular target: T1, Protein cereblon/Androgen receptor (Homo sapiens, UniProt P10275+Q96SW2); assay: Protac activity at CRBN/AR in human VCaP cells assessed as reduction in AR protein level at 0.1 nM after 24 hrs by Western blot analysis relative to control; format: cell-based
How it was run: (§2)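 Western blot of AR after 24 h exposure to a concentration series in ATCC-derived cells, all with 10% FBS at 37 °C and 5% CO2: LNCaP and 22Rv1 in RPMI1640, VCaP in DMEM with Glutamax, MDA-PCa-2b in F-12K. Lysis in RIPA with protease and phosphatase inhibitors, then 4–12% SDS-PAGE and PVDF transfer. Band minus background is normalised to GAPDH.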

[8] = molecular target: T1, Protein cereblon/Androgen receptor; assay: Protac activity at CRBN/AR in human MDA-PCa-2b cells assessed as maximal AR degradation at 1 nM after 24 hrs by Western blot analysis relative to control; format: cell-based; how it was run: as §2
[9] = system: Protein cereblon/Androgen receptor (Homo sapiens), P10275+Q96SW2 [T878A]; assay: Protac activity at CRBN/AR T878A mutant in human LNCaP cells assessed as reduction in AR protein level at 0.3 nM after 24 hrs by Western blot analysis relative to control; format: cell-based; how it was run: as §2
[10] = Drug distribution in prostate gland of CB17:SCID mouse xenografted with human VCaP cells at 20 mg/kg, po measured at 24 hrs by LCMS analysis; format: ADME, organism-based; details: read-out: Drug uptake; how it was run: as §1
LNCaP = assay: Potency index, ratio of ARV-110 IC50 to compound IC50 for reduction in AR degradation human LNCaP cells after 24 hrs by Western blot analysis; format: functional
[11] = molecular target: Voltage-gated inwardly rectifying potassium channel KCNH2 (Homo sapiens, UniProt Q12809); assay: Inhibition of human ERG up to 30 uM
How it was run: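 hERG potassium channel stably expressed in HEK 293 cells; current recorded by manual patch clamp at 0.3, 1, 3, 10 and 30 μM, in duplicate, for concentration–response.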

T1 sequence (P10275 whole entry, looked up): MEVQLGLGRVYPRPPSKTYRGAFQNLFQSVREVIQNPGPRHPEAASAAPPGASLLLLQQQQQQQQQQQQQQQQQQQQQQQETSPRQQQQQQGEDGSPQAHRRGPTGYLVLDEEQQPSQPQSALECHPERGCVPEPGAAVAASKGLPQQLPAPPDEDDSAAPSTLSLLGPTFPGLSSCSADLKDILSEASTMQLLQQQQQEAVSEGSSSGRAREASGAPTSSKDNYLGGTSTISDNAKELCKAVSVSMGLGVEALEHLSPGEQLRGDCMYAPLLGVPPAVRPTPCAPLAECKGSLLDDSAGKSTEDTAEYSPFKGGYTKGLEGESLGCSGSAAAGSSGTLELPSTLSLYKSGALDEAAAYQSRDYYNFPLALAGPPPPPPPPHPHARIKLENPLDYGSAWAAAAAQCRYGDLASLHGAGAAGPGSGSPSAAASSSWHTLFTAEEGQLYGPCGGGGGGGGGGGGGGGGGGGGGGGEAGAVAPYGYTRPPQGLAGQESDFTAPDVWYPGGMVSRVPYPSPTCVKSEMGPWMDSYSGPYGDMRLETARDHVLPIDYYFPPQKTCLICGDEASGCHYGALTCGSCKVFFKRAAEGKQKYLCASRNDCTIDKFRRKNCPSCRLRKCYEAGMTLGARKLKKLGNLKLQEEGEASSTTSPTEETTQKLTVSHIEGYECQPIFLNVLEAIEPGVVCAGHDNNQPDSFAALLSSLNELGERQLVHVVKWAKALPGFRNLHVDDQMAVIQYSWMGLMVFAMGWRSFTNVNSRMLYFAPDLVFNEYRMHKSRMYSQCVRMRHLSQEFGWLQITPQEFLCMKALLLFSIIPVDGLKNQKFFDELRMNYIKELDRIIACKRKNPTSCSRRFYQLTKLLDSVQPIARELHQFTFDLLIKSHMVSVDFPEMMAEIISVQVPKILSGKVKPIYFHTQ
T1 sequence (Q96SW2 whole entry, looked up): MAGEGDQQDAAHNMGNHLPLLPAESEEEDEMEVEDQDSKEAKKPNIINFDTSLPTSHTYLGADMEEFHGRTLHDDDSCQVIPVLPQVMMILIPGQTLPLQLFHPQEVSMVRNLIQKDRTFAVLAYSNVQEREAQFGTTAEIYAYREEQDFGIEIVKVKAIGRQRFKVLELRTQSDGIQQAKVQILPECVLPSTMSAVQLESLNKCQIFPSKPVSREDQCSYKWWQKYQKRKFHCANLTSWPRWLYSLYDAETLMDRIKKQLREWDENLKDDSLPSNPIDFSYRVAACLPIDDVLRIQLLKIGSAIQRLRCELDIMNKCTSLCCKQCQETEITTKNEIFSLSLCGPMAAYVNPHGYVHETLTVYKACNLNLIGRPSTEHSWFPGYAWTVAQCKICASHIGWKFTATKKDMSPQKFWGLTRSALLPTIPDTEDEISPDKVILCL
Voltage-gated inwardly rectifying potassium channel KCNH2, sequence (Q12809 whole entry): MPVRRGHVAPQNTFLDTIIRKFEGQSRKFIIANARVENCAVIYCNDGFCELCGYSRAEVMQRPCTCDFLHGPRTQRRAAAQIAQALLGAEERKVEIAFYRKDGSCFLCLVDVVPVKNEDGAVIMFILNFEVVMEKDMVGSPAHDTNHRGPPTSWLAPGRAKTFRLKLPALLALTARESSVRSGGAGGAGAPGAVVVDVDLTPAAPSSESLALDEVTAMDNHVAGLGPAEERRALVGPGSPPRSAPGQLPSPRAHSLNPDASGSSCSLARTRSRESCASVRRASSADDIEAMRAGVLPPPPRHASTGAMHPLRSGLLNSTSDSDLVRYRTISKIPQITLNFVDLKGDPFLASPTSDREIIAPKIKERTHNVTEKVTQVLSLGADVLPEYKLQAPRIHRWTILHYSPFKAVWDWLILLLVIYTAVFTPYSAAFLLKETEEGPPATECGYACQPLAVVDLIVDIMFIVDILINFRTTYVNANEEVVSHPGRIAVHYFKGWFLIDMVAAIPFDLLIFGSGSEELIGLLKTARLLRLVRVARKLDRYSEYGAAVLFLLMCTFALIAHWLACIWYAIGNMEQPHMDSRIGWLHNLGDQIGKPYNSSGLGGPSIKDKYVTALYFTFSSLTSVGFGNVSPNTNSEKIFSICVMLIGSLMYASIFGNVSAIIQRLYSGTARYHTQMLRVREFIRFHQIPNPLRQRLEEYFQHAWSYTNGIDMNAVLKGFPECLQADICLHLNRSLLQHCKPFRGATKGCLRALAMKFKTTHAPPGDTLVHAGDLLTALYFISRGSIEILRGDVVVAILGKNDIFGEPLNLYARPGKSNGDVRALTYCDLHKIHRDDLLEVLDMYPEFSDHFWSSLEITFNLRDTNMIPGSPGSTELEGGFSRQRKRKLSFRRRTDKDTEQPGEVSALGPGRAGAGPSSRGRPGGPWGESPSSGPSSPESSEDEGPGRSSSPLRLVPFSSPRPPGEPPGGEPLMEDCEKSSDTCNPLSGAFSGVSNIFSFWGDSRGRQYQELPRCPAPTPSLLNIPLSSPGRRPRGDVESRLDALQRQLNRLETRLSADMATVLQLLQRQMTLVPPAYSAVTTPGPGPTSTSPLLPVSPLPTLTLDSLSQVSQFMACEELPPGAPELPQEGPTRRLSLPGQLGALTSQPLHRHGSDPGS
Protein cereblon/Androgen receptor (Homo sapiens, UniProt P10275+Q96SW2, T878A), sequence (P10275 whole entry T878A, stated change not applied): as the sequence (P10275 whole entry, looked up) above, with T878A counted along it
Protein cereblon/Androgen receptor (Homo sapiens, UniProt P10275+Q96SW2, T878A), sequence (Q96SW2 whole entry, stated change not applied): as the sequence (Q96SW2 whole entry, looked up) above

## CN(c1ccc(C#N)c(Cl)c1)[C@H]1CC[C@H](NC(=O)c2ccc(N3CCN(C4CN(c5ccc6c(c5)C(=O)N(C5CCC(=O)NC5=O)C6=O)C4)CC3)cc2)CC1 (stereo partly drawn)
VCaP
  inhibition in vivo at 10 mg/kg: 54.9%
[1]
  concentration at 1 h: 2640 ng/g
[2]
  concentration at 6 h: 76 ng/g
[3]
  Kp at 24 h: 0.5
[4]
  concentration at 24 h: 366 ng/g
[5]
  DC50: 0.1 nM
[6]
  Kp at 24 h: 1.7
[7]
  inhibition: > 80%
[8]
  Emax: > 95%
[9]
  inhibition: > 80%
[10]
  concentration at 24 h: 107 ng/g
LNCaP
  Ratio: 10
[11]
  inhibition (INH): Not Active
